The source of these data is article PMC3655773 (Acta pharmaceutica Sinica. B, 2012).

pEC50: −log10 of the molar value. Several values for one entry are separate records, joined by “and”; a condition that tells them apart may be missing. Identical values can stand only once. Like-named read-outs stand apart in the source and are kept apart here.

One data set concerns HIV-1. Conditions: previous studies, cited from earlier work; for pEC50: anti-HIV potency; for TI: therapeutic index.
The conditions of data set [1]: cited from earlier work.
For data set [2] the following is noted: rat, microsomes.
The nature of data set [3]: Pharmacokinetic assay in rat. To be noted: male SD rats; for F (oral bioavailability): i.g. 20 mg/kg vs 3 i.v. 2 mg/kg, dose-normalized AUC(0-t).
A short description of data set [4]: Water solubility analysis. Type of data set: physicochemical. Conditions: pH 7.4, room temperature. The method, boiled down: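 Excess test compound in water buffered to pH 7.4 with K2HPO4 phosphate, sonicated with stirring for 1 h at room temperature, then filtered. Supernatant analysed by HPLC on a C18 column (70% MeCN/30% water, 1.0 mL/min, UV 320 nm). Saturated concentration taken from peak area against a five-point (five-fold step) standard curve in MeCN, diluted from an acetonitrile stock.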

Data set [5] can be described thus: In vitro metabolic stability in SD rat liver microsomes. To be noted: 1 μM, NADPH; for k obs (degradation rate constant): SD rat liver microsomes 0.1 mg/mL, parent compound 3 measured; for T1/2: apparent in vitro half-life; for T1/2 / CLint: SD rat liver microsomes; for CLint: intrinsic clearance.
The nature of a further data set: in vitro. Conditions: Sprague-Dawley, rat, microsomes, pH 7.4.
The conditions of data set [6]: cited from earlier work. The source holds these as a separate data set.
[7] abbreviates: i.g. 20 mg/kg in 10% PEG400, parent 3 measured.
The mark [8] stands for this setting: i.g. 20 mg/kg in 10% PEG400, plasma parent compound 3 measured.

Turning to `Cc1cc(=O)oc2c3c(ccc12)OC(C)(C)[C@H](OC(=O)C12CCC(C)(C(=O)O1)C2(C)C)[C@@H]3OC(=O)C12CCC(C)(C(=O)O1)C2(C)C` (stereo partly shown) [Compound 2, 4-methyl-DCK], in the data set with HIV-1, the pEC50 was 8.82 and the TI was 15,733. In addition, the bioavailability entry in data set [1] (rat, in vivo) is given as “poor bioavailability”.

For `Cc1c(COC(=O)CN)c(=O)oc2c3c(ccc12)OC(C)(C)[C@H](OC(=O)[C@@]12CCC(C)(C(=O)O1)C2(C)C)[C@@H]3OC(=O)[C@@]12CCC(C)(C(=O)O1)C2(C)C.Cl` (relative stereo) [Compound 13, [3′,4′-Di-O-(S)-camphanoyl-4-methyl-(+)-cis-kellactone-3-yl]methyl 2-aminoacetate hydrochloride salt], in data set [2], the CLint came to 260 µL/min/mg and the T1/2 is on record as 26.54 min. Besides, in data set [3] (setting [7]), the CL worked out at 0.040 ± 0.010 L/h/kg, the Cmax was determined as 0.1911 ± 0.00248 µg/mL, the “MRT(0-t)” value was found to be 128.2 ± 7.38 min and the time of peak concentration (Tmax) turned out to be 45 min. Further, the volume of distribution (Vd) in data set [3] (setting [7]) is on record as 0.123 ± 0.058 L/kg. In data set [3] (setting [8]), the “AUC(0-t)” value stood at 477.8 ± 128.7 ng·L/mL. Moreover, the “F (oral bioavailability)” value in data set [3] came to 9.8%.

In data set [2], `Cc1c(COC(=O)CCC(=O)O)c(=O)oc2c3c(ccc12)OC(C)(C)[C@H](OC(=O)[C@@]12CC[C@@](C)(C(=O)O1)C2(C)C)[C@@H]3OC(=O)[C@@]12CC[C@@](C)(C(=O)O1)C2(C)C` (relative stereo) [Compound 6, 4-Oxo-4-[(3′,4′-di-0-(S)-camphanoyl-4-methyl-(+)-cis-kellactone-3-yl)methoxy]butanok acid] came in with a CLint of 200 µL/min/mg and a T1/2 of 35.27 min. In data set [3] (i.g. 20 mg/kg), the area under the curve (AUC) was determined as 0.1579 µg·h/mL. Besides, in data set [3] (setting [7]), the CL was 0.102 ± 0.020 L/h/kg, the Cmax was 0.0809 ± 0.0188 µg/mL, the “MRT(0-t)” value came out at 159.5 ± 40.9 min and the time to peak (Tmax) was determined as 22.8 min. For the same molecule, in data set [3] (setting [7]), the distribution volume (Vd) was determined as 0.669 ± 0.422 L/kg. Also, in data set [3] (setting [8]), the “AUC(0-t)” value was found to be 157.9 ± 42.94 ng·L/mL. For the same molecule, the “F (oral bioavailability)” value in data set [3] came out at 3.3%.

`Cc1c(COC(=O)C(C)N)c(=O)oc2c3c(ccc12)OC(C)(C)[C@H](OC(=O)[C@@]12CCC(C)(C(=O)O1)C2(C)C)[C@@H]3OC(=O)[C@@]12CCC(C)(C(=O)O1)C2(C)C` (relative stereo) [Compound 10, [3′,4′-Di-O-(S)-camphanoyl-4-methyl-(+)-cis-kellactone-3-yl]methyl 2-aminopropanoate]: in data set [4], the Water solubility is 0.018 mg/mL. In data set [2], the CLint came out at 140 µL/min/mg and the T1/2 is reported as 49.26 min. Moreover, the “systemic clearance (CL)” value in data set [3] (i.g. 20 mg/kg) worked out at 0.96 L/h/kg. In data set [3] (setting [7]), the CL is on record as 0.016 ± 0.007 L/h/kg, the Cmax was 0.6215 ± 0.07967 µg/mL, the “MRT(0-t)” value worked out at 107.6 ± 10.9 min and the time to peak (Tmax) was determined as 45 min. For the same molecule, the volume of distribution (Vd) in data set [3] (setting [7]) came out at 0.045 ± 0.017 L/kg. Moreover, the “AUC(0-t)” value in data set [3] (setting [8]) was 1296.5 ± 437.6 ng·L/mL. Besides, in data set [3], the “F (oral bioavailability)” value was 26% and 25.7%.

For the molecule `Cc1c(CO)c(=O)oc2c3c(ccc12)OC(C)(C)[C@H](OC(=O)C12CCC(C)(C(=O)O1)C2(C)C)[C@@H]3OC(=O)C12CCC(C)(C(=O)O1)C2(C)C` (stereo partly shown) [Compound 3, 3-hydroxymethyl-4-methyl-DCK], the Water solubility in data set [4] came to 0.0084 mg/mL. Besides, in the data set on HIV-1, the negative-log EC50 (pEC50) is 8.40 and the TI is recorded as 6225. In data set [1] (in rat, previous studies), the “bioavailability (F)” value is given as 15%. Besides, in data set [3] (setting [7]), the CL is on record as 0.020 ± 0.005 L/h/kg, the maximum concentration (Cmax) was found to be 0.5307 ± 0.1208 µg/mL, the “MRT(0-t)” value was determined as 119 ± 28.7 min and the Tmax was 34.8 min. Besides, the volume of distribution (Vd) in data set [3] (setting [7]) was determined as 0.079 ± 0.039 L/kg. Besides, in data set [3] (setting [8]), the “AUC(0-t)” value is recorded as 966.3 ± 219.7 ng·L/mL. Moreover, the “F (oral bioavailability)” value in data set [3] was determined as 17.3%. Further, in data set [3] (i.v. 2 mg/kg in 10% PEG400), the “AUC(0-t)” value is recorded as 558.4 ± 8.71 ng·L/mL, the CL amounted to 0.003 ± 0.0001 L/h/kg, the “MRT(0-t)” value is 74.1 ± 10.1 min and the Vd is 0.008 ± 0.002 L/kg. Further, in data set [5], the “k obs (degradation rate constant)” value was 0.039, the T1/2 is given as 17.92 min and the CLint was 390 µL/min/mg.

`Cc1c(COC(=O)C(N)CC(C)C)c(=O)oc2c3c(ccc12)OC(C)(C)[C@H](OC(=O)[C@@]12CCC(C)(C(=O)O1)C2(C)C)[C@@H]3OC(=O)[C@@]12CCC(C)(C(=O)O1)C2(C)C` (relative stereo) [Compound 12, [3′,4′-Di-O-(S) -camphanoyl-4-methyl-(+)-cis-kellactone-3-yl]methyl 2-amino-4-methyl-pentanoate]: in data set [3] (setting [7]), the CL is 0.026 ± 0.005 L/h/kg, the peak concentration (Cmax) was determined as 0.529 ± 0.1929 µg/mL, the “MRT(0-t)” value is 77.16 ± 5.1 min and the Tmax worked out at 30 min. Moreover, the volume of distribution (Vd) in data set [3] (setting [7]) is recorded as 0.049 ± 0.020 L/kg. In addition, in data set [3] (setting [8]), the “AUC(0-t)” value is given as 775.6 ± 162.9 ng·L/mL. Also, the “F (oral bioavailability)” value in data set [3] was determined as 15.8%. Further, in data set [5], the “k obs (degradation rate constant)” value amounted to 0.023, the T1/2 came out at 30.77 min and the CLint came out at 230 µL/min/mg.

As for `Cc1c(COC(=O)CCC(=O)O)c(=O)oc2c3c(ccc12)OC(C)(C)[C@H](OC(=O)[C@@]12CC[C@@](C)(C(=O)O1)C2(C)C)[C@@H]3OC(=O)[C@@]12CC[C@@](C)(C(=O)O1)C2(C)C` (relative stereo) [Compound 8, 4-Oxo-4-[(3′,4′-di-0-(S)-camphanoyl-4-methyl-(+)-cis-kellactone-3-yl)methoxy]butanok acid], in data set [2], the CLint was determined as 270 µL/min/mg and the T1/2 amounted to 25.93 min. This molecule also registered an exposure (AUC) in data set [3] (i.g. 20 mg/kg) of 0.5889 µg·h/mL. In data set [3] (setting [7]), the CL is 0.034 ± 0.004 L/h/kg, the Cmax was found to be 0.3985 ± 0.029 µg/mL, the “MRT(0-t)” value stood at 91.02 ± 12.4 min and the Tmax turned out to be 30 min. For the same molecule, the Vd in data set [3] (setting [7]) is given as 0.102 ± 0.011 L/kg. In data set [3] (setting [8]), the “AUC(0-t)” value was 588.9 ± 72.06 ng·L/mL. Further, in data set [3], the “F (oral bioavailability)” value is given as 12.4%.

In data set [2], `Cc1c(COC(=O)CN)c(=O)oc2c3c(ccc12)OC(C)(C)[C@H](OC(=O)[C@@]12CCC(C)(C(=O)O1)C2(C)C)[C@@H]3OC(=O)[C@@]12CCC(C)(C(=O)O1)C2(C)C` (relative stereo) [Compound 9, [3′,4′-Di-O-(S)-camphanoyl-4-methyl-(+)-cis-kellactone-3-yl]methyl 2-aminoacetate] came in with a CLint of 1780 µL/min/mg and a T1/2 of 3.90 min. In addition, in data set [3] (setting [7]), the CL turned out to be 0.037 ± 0.001 L/h/kg, the highest concentration (Cmax) came to 0.1636 ± 0.01356 µg/mL, the “MRT(0-t)” value was found to be 214.9 ± 18.4 min and the time of peak concentration (Tmax) came out at 15 min. Also, the volume of distribution (Vd) in data set [3] (setting [7]) is 0.467 ± 0.063 L/kg. For the same molecule, the “AUC(0-t)” value in data set [3] (setting [8]) was 384.1 ± 6.21 ng·L/mL. In addition, the “F (oral bioavailability)” value in data set [3] was determined as 7.5%.

`Cc1c(COC(=O)C(N)C(C)C)c(=O)oc2c3c(ccc12)OC(C)(C)[C@H](OC(=O)[C@@]12CCC(C)(C(=O)O1)C2(C)C)[C@@H]3OC(=O)[C@@]12CCC(C)(C(=O)O1)C2(C)C` (relative stereo) [Compound 11, [3′,4′-Di-O-(S)-camphanoyl-4-methyl-(+)-cis-kellactone-3-yl]methyl 2-amino-3-methyl-butanoate]: in data set [5], the “k obs (degradation rate constant)” value came to 0.023, the T1/2 is listed as 30.09 min and the CLint was found to be 230 µL/min/mg.

Molecule `CC(C)NCC(O)COc1cccc2ccccc12` (stereo not shown) [PRO, propranolol] came in with a half-life at 1 μM in the data set “in vitro” of 20.7 min. Moreover, the T1/2 in vivo entry in data set [6] is on record as “a Reference compounds: propranolol (moderate metabolism in vivo with T1/2 of 3–5 h)”.
